Converted amounts (≈) assume the structure as drawn.
B1: Beta-lactamase OXA-7 (Escherichia coli), P35695 (protein)
chain: MKTFAAYVITACLSSTALASSITENTFWNKEFSAEAVNGVFVLCKSSSKLACATNNLARASKEYLPASTFKIPNAIIGLETGVIKNEHQIFKWDGKPRAMKQWERDLSLRGAIQVSAVPVFQQIAREVGEVRMQKYLKKFSYGNQNISGGIDKFWLEGQLRISAVNQVEFLESLFLNKLSASKENQLIVKEALVTEAPEYLVHSKTGFSGVGTESNPGVAWWVGWVEKGAEVYFFAFNMDIDNENKLPLRKSIPTKIMASEGIIGG

Legend:
[1] = test system: Escherichia coli; test: Antimicrobial activity against Escherichia coli HN1157/pHSG576oxa7 assessed as minimal drug concentration; format: functional
Procedure, shortened: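 The inoculum was grown overnight in modified LB broth with 10 μg/ml chloramphenicol to keep the plasmid, diluted to OD660 0.1 and streaked across the gradient. Plates were read after overnight incubation at 30°C.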

[2] = test system: Escherichia coli; test: Antimicrobial activity against Escherichia coli HN1157/pHSG576oxa7; format: functional
[3] = Lipophilicity, log P of the compound; format: physicochemical; conditions: octanol/water
[4] = Permeability across Escherichia coli HN1157/pHSG576oxa7 assessed as permeability coefficient in presence of proton uncoupler carbonyl cyanide meta-chlorophenylhydrazone; format: ADME, organism-based; conditions: not told, read-out: permeability
[5] = test system: Escherichia coli; conditions: HN1157
[6] = substrate: Cc1onc(-c2c(Cl)cccc2Cl)c1C(=O)N[C@@H]1C(=O)N2[C@@H]1SC(C)(C)[C@@H]2C(=O)O; test: (§1) Activity at Escherichia coli isolate 7181 beta-lactamase OXA-7
Procedure, shortened: (§2)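 Crude sonicates of E. coli HN1157 carrying low-copy pHSG576oxa7, grown 14 h at 30°C in modified LB with 10 μg/ml chloramphenicol (plus 0.1% glucose for some substrates). Extract equals OD600 0.025 cells (9.38 μg dry weight/ml) in 50 mM potassium phosphate, pH 7.0, 5 mM MgCl2. Penicillin hydrolysis stopped with TCA at 2 min. Microiodometric OD592 read after 30 min, minus a zero-time TCA blank. Km and Vmax expressed per mg cell dry weight.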

[7] = substrate: CC1(C)S[C@@H]2[C@H](NC(=O)[C@H](NC(=O)N3CCN(S(C)(=O)=O)C3=O)c3ccccc3)C(=O)N2[C@H]1C(=O)O; test: as §1; procedure, shortened: as §2
[8] = substrate: Cc1onc(-c2ccccc2Cl)c1C(=O)N[C@@H]1C(=O)N2[C@@H]1SC(C)(C)[C@@H]2C(=O)O; test: as §1; procedure, shortened: as §2
[9] = substrate: Cc1onc(-c2ccccc2)c1C(=O)N[C@@H]1C(=O)N2[C@@H]1SC(C)(C)[C@@H]2C(=O)O; test: as §1; procedure, shortened: as §2
[10] = substrate: CC1(C)S[C@@H]2[C@H](NC(=O)[C@H](NC(=O)N3CCNC3=O)c3ccccc3)C(=O)N2[C@H]1C(=O)O; test: as §1; procedure, shortened: as §2
[11] = substrate: CCN1CCN(C(=O)N[C@@H](C(=O)N[C@@H]2C(=O)N3[C@@H]2SC(C)(C)[C@@H]3C(=O)O)c2ccccc2)C(=O)C1=O; test: as §1; procedure, shortened: as §2
[12] = substrate: CC1(C)S[C@@H]2[C@H](NC(=O)COc3ccccc3)C(=O)N2[C@H]1C(=O)O; test: as §1; procedure, shortened: as §2

Row | Molecule | Activity [1] | MIC [2] | logP [3] | Papp [4] | K0.5 [5] | Km [6] | Km [7] | Km [8] | Km [9] | Km [10] | Km [11] | Km [12]
1 | CC1(C)S[C@@H]2[C@H](NC(=O)[C@H](N)c3ccccc3)C(=O)N2[C@H]1C(=O)O [AMPICILLIN] | 2.9 µM | 39 µg/mL (≈ 112 µM) | -1.03 |  |  |  |  |  |  |  |  | 
2 | CC1(C)S[C@@H]2[C@H](NC(=O)[C@H](NC(=O)N3CCNC3=O)c3ccccc3)C(=O)N2[C@H]1C(=O)O [AZLOCILLIN] | 1.3 µM | 44 µg/mL (≈ 95.3 µM) | 0.71 | 40 ×10⁻⁶ cm/s | 1.06 µM |  |  |  |  |  |  | 
3 | Cc1onc(-c2ccccc2Cl)c1C(=O)N[C@@H]1C(=O)N2[C@@H]1SC(C)(C)[C@@H]2C(=O)O [CLOXACILLIN] | 11 µM | 295 µg/mL (≈ 677 µM) | 2.8 | 60 ×10⁻⁶ cm/s | 0.91 µM |  |  |  |  |  |  | 
4 | Cc1onc(-c2c(Cl)cccc2Cl)c1C(=O)N[C@@H]1C(=O)N2[C@@H]1SC(C)(C)[C@@H]2C(=O)O [DICLOXACILLIN] | 39 µM | 560 µg/mL (≈ 1190 µM) | 3.4 | 60 ×10⁻⁶ cm/s | 0.53 µM |  |  |  |  |  |  | 
5 | CC1(C)S[C@@H]2[C@H](NC(=O)[C@H](NC(=O)N3CCN(S(C)(=O)=O)C3=O)c3ccccc3)C(=O)N2[C@H]1C(=O)O [MEZLOCILLIN] | 1.1 µM | 30 µg/mL (≈ 55.6 µM) | 0.67 | 50 ×10⁻⁶ cm/s | 1.08 µM |  |  |  |  |  |  | 
6 | Cc1onc(-c2ccccc2)c1C(=O)N[C@@H]1C(=O)N2[C@@H]1SC(C)(C)[C@@H]2C(=O)O [OXACILLIN] | 12 µM | 282 µg/mL (≈ 702 µM) | 2.1 | 60 ×10⁻⁶ cm/s | 0.97 µM |  |  |  |  |  |  | 
7 | CC1(C)S[C@@H]2[C@H](NC(=O)COc3ccccc3)C(=O)N2[C@H]1C(=O)O [PENICILLIN V] | 33 µM | 178 µg/mL (≈ 508 µM) | 1.54 | 70 ×10⁻⁶ cm/s | 0.82 µM |  |  |  |  |  |  | 
8 | CCN1CCN(C(=O)N[C@@H](C(=O)N[C@@H]2C(=O)N3[C@@H]2SC(C)(C)[C@@H]3C(=O)O)c2ccccc2)C(=O)C1=O [PIPERACILLIN] | 1.2 µM | 46 µg/mL (≈ 88.9 µM) | 0.45 | 30 ×10⁻⁶ cm/s | 1.06 µM |  |  |  |  |  |  | 
9 | B1 |  |  |  |  |  | 34 µM | 29 µM | 31 µM | 52 µM | 18 µM | 34 µM | 29 µM
